Measurements published in ChEMBL document CHEMBL1914444, “Chemical synthesis, biological evaluation and structure-activity relationship analysis of azaisoindolinones, a novel class of direct enoyl-ACP reductase inhibitors as potential antimycobacterial agents” (Bioorg Med Chem, 2011).
Values after ≈ are worked out from the molar mass of the structure shown.

Legend:
[1] = target: T1, Enoyl-[acyl-carrier-protein] reductase [NADH] (Mycobacterium tuberculosis) (UniProt P9WGR1); test: Inhibition of Mycobacterium tuberculosis InhA using 2-trans-decenoyl-CoA as substrate at 30 uM after 5 mins by spectrophotometry
T1 sequence (whole entry): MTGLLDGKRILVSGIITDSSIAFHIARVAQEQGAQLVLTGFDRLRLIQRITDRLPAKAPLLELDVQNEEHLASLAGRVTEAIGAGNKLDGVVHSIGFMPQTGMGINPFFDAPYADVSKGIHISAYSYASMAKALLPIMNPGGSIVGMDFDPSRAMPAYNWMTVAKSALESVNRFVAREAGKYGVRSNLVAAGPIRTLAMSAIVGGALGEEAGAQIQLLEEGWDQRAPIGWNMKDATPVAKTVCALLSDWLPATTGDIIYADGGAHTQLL
Procedure, shortened: (§1)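 Recombinant M. tuberculosis InhA expressed in E. coli (70 nM) was pre-incubated with NADH and compound in 30 mM PIPES, 150 mM NaCl, pH 6.8, 25 °C, with 0.5% final DMSO. Substrate was 2-trans-decenoyl-CoA. Activity was followed as the decrease in A340; initial rates gave % inhibition versus control. Run in triplicate.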

[2] = target: T1, Enoyl-[acyl-carrier-protein] reductase [NADH] (Mycobacterium tuberculosis); test: Inhibition of Mycobacterium tuberculosis InhA using 2-trans-decenoyl-CoA as substrate at 100 uM after 5 mins by spectrophotometry; procedure, shortened: as §1
[3] = test system: Mycobacterium tuberculosis; test: Antimycobacterial activity Mycobacterium tuberculosis H37Rv after 6 days by MTT colorimetric assay; type: functional, organism-based; details: 144 h

CCCCCCCCCCCCOc1cccc(C2(O)NC(=O)c3cnccc32)c1 (racemic)
inhibition [1]: 12%
inhibition [2]: 27%
MIC [3]: 156 µM (≈ 64 µg/mL)

CCCCCCCCCCCCc1cccc(C2(O)NC(=O)c3cnccc32)c1 (racemic)
IC50 [3]: 7 µM
MIC [3]: 9.8 µM (≈ 3.87 µg/mL)

CCCCCCCCCCCCCCCCCCOc1cccc(C2(O)NC(=O)c3cnccc32)c1 (racemic)
inhibition [1]: 28%
inhibition [2]: 67%
IC50 [3]: 12 µM
MIC [3]: 25 µM (≈ 12.4 µg/mL)

CCCCCCCCOc1cccc(C2(O)NC(=O)c3cnccc32)c1 (racemic)
inhibition [2]: 12%
MIC [3]: 250 µM (≈ 88.6 µg/mL)

CCCCCCCCCCCCOc1ccc(C2(O)NC(=O)c3cnccc32)cc1 (racemic)
inhibition [1]: 1%
inhibition [2]: 16%
MIC [3]: > 100 µM

CCCCCCCCCCCCOc1ccccc1C1(O)NC(=O)c2cnccc21 (racemic)
inhibition [1]: 0%
inhibition [2]: 0%
MIC [3]: > 100 µM

CCCCCCCCCCCCOc1cccc(C2(OC)NC(=O)c3cnccc32)c1 (racemic)
inhibition [2]: 0%
IC50 [3]: 10 µM
MIC [3]: 25 µM (≈ 10.6 µg/mL)

CCCCCCCCCCCCSc1cccc(C2(O)NC(=O)c3cnccc32)c1 (racemic)
inhibition [1]: 15%
inhibition [2]: 66%
IC50 [3]: 6.5 µM
MIC [3]: 12.5 µM (≈ 5.33 µg/mL)

CCCCCCCCCCCCCCCCCCSc1cccc(C2(O)NC(=O)c3cnccc32)c1 (racemic)
inhibition [1]: 26%
MIC [3]: > 100 µM

CCCCCCCCCCCCNc1cccc(C2(O)NC(=O)c3cnccc32)c1 (racemic)
inhibition [1]: 1%
inhibition [2]: 9%
MIC [3]: > 100 µM

CCCCCCCCCCCCN1C(=O)c2cnccc2C1(O)c1ccccc1 (racemic)
inhibition [1]: 0%
inhibition [2]: 13%
IC50 [3]: 4.5 µM
MIC [3]: 12.5 µM (≈ 4.93 µg/mL)

CCCCCCCCCCCCCCC1(O)NC(=O)c2cnccc21 (racemic)
inhibition [2]: 10%
MIC [3]: > 100 µM

CCCCCCCCCCCCOC1(c2ccccc2)NC(=O)c2cnccc21 (racemic)
inhibition [1]: 20%
IC50 [3]: 9.5 µM
MIC [3]: 25 µM (≈ 9.86 µg/mL)

O=C(O)c1cn(C2CC2)c2cc(N3CCNCC3)c(F)cc2c1=O [CIPROFLOXACIN]
MIC [3]: 2.5 µM (≈ 0.828 µg/mL)

NNC(=O)c1ccncc1 [ISONIAZID]
MIC [3]: 0.6 µM (≈ 0.0823 µg/mL)
